Active and inactive are the calls of the source. The calls are words filed in the database; no cut-off is given here.
How the values were obtained:
[1] = organism: Homo sapiens; experiment: Inhibition of Wnt/beta-catenin signaling pathway in human HCT116 whole cell lysate harboring beta-catenin mutation assessed as reduction in cyclin D1 protein expression at 5 uM after 18 hrs by Western blot analysis
Outline: (§1)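 CCRC240, HCT116 or SW480 cells were grown to 50–70% confluency and exposed 18 h to 5 μM compound in DMSO. Whole-cell lysates were blotted for c-Myc, cyclin D1 and survivin. Hypotonic cytosolic fractions, syringe-dispersed and centrifuged 120 min, were blotted for β-catenin and Axin2. β-Actin served as loading control.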

[2] = organism: Homo sapiens; experiment: Inhibition of Wnt/beta-catenin signaling pathway in human SW480 cells cytosol lysate harboring APC mutation assessed as reduction in beta-catenin protein expression at 5 uM after 18 hrs by Western blot analysis; format: cell-based; outline: as §1
[3] = organism: Homo sapiens; experiment: Inhibition of Wnt/beta-catenin signaling pathway in human CRC240 whole cell lysate assessed as reduction in cyclin D1 protein expression at 5 uM after 18 hrs by Western blot analysis; outline: as §1
[4] = target: AMP-activated protein kinase, AMPK (Homo sapiens) (UniProt P54646+O43741+P54619+Q9UGJ0+Q9Y478+Q13131+Q9UGI9); experiment: Induction of AMPK phosphorylation in human CCD-841-CoN cells at 0.1 to 10 uM after 2 hrs by Western blot analysis; format: cell-based
Outline: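 Colonic epithelial CCD841Co cells were seeded at 0.27 million per well on poly-D-lysine-coated wells and attached overnight. Medium was then switched to glucose-free DMEM with 2 mM pyruvate and 2 mM glutamine containing compound or DMSO. Whole-cell lysates were immunoblotted for phospho-Thr172 AMPK and total AMPK, with β-actin as loading control. Methods give 30 min exposure; legend gives 2 h.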

[5] = system: Mus musculus; experiment: Apparent volume of distribution in NOD/SCID mouse at 1 mg/kg, po by LC-MS/MS-based non-compartmental extravascular input analysis; format: ADME, organism-based; details: in vivo
[6] = system: Mus musculus; experiment: In vivo inhibition of Wnt/beta-catenin signaling pathway in NOD/SCID mouse xenografted with human CRC240 cells assessed as reduction in survivin protein expression at 1 mg/kg, po administered 11 days by Western blot method; format: functional, organism-based
Outline: (§2)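 CRC240 PDX tumours were taken from NOD/SCID mice the day after 11 days of once-daily oral dosing (1 mg/kg, in 10% NMP/90% PEG300). Tumours were lysed in RIPA buffer and immunoblotted for Axin2, survivin and c-Myc. Bands were normalized to β-actin, n = 3, two-tailed t-test versus vehicle.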

[7] = system: CCD-841CoN; experiment: Stimulation of mitochondrial respiration in human CCD-841-CoN cells assessed as increase in oxygen consumption rate at 1 uM in presence of rotenone and […] antimycin A by polarographic analysis; format: functional, cell-based
Outline: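 CCD841Co cells were plated at 8000 per well and attached overnight. OCR was measured on a Seahorse XFp analyzer under basal conditions after 1 μM compound or DMSO was added. This was followed by 1 μM oligomycin, 1 μM FCCP, then 0.5 μM rotenone plus antimycin A (Mito Stress Test). Data given as mean ± SD, n = 2.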

[8] = organism: Homo sapiens; experiment: Inhibition of Wnt/beta-catenin signaling pathway in human HCT116 whole cell lysate harboring beta-catenin mutation assessed as reduction in c-Myc protein expression at 5 uM after 18 hrs by Western blot analysis; outline: as §1
[9] = system: DLD-1; experiment: Antiproliferative activity against human DLD1 cells after 72 hrs by colorimetric MTS assay; format: functional, cell-based; details: DLD-1, 72 h
Outline: (§3)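 Cells plated at 5000 per well in their own media (Leibovitz's for SW948; McCoy's 5A for HT-29/HCT116; MEM for SW480; RPMI for CRC240/DLD-1) with 10% FBS. Exposed 72 h to compound, 0.001–10 μM or 0.04–10 μM, then colorimetric MTS read-out. […] CRC240 is a patient-derived xenograft line.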

[10] = organism: Homo sapiens; experiment: Inhibition of Wnt/beta-catenin signaling pathway in human SW480 whole cell lysate harboring APC mutation assessed as reduction in cyclin D1 protein expression at 5 uM after 18 hrs by Western blot analysis; outline: as §1
[11] = system: Homo sapiens; experiment: Antitumor activity against human CRC240 cells xenografted in NOD/SCID mouse at 1 mg/kg, po administered 11 days and measured on day 4, 8 during compound dosing and day 11 post last dose; format: functional, organism-based
Outline: (§4)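 Minced CRC240 PDX tissue (150 mg/ml in PBS, 200 μl) implanted in flanks of NOD/SCID mice. At about 100 mm3 tumours, mice randomized and dosed orally once daily for 11 days. Vehicle: 10% 1-methyl-2-pyrrolidinone/90% PEG300, with dosing suspensions or solutions at […] or 0.2 mg/ml. Tumour size and body weight recorded on days 0, 4, 8 and 11. n = 3, two-tailed t-test versus vehicle.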

[12] = system: SW948; experiment: Antiproliferative activity against human SW948 cells after 72 hrs by colorimetric MTS assay; format: functional, cell-based; details: SW948, 72 h; outline: as §3
[13] = Inhibition of Wnt3A-stimulated Wnt/beta-catenin pathway in HEK293 cells transfected with p8xTOPFlash, Renilla luciferase plasmid pRL-TK and pLKO.1 after 6 hrs by Dual topflash luciferase reporter assay; format: cell-based; details: Homo sapiens, HEK293, 6 h
Outline: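 HEK293 cells stably carrying p8xTOPFlash, pRL-TK and pLKO.1 were grown overnight to confluence in MEM/10% FBS with 1 μg/ml puromycin. Wnt-3A conditioned medium (from L Wnt-3A cells) containing compound (0.04–10 μM) or DMSO was added for 6 h. Dual-luciferase was read, with the Wnt3A+DMSO signal set as 100%.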

[14] = system: HT-29; experiment: Antiproliferative activity against human HT-29 cells after 72 hrs by colorimetric MTS assay; format: functional, cell-based; details: HT-29, 72 h; outline: as §3
[15] = Apparent oral volume of distribution in NOD/SCID mouse at 1 mg/kg by LC-MS/MS-based compartmental first order extravascular input, first order elimination analysis; format: ADME, organism-based; details: in vivo
[16] = system: Mus musculus; experiment: Time at which plasma concentration stays above in vitro IC50 for inhibition of Wnt3A-stimulated Wnt/beta-catenin pathway in HEK293 cells in NOD/SCID mouse at 1 mg/kg, po by LC-MS/MS analysis; format: organism-based; details: in vivo
Outline: (§5)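 NOD/SCID mice (n = 4) received a single oral dose of 1 mg/kg from a 0.2 mg/mL solution in 10% NMP/90% PEG300. Serial tail-vein blood was taken from pre-dose to 72 h and plasma kept at −80 °C. Samples were extracted with ethyl acetate against an internal standard and run on LC/MS/MS (MRM 405.8/218.9). The calibration range was 2.4–1000 ng/mL in plasma.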

[17] = system: Mus musculus; experiment: In vivo inhibition of Wnt/beta-catenin signaling pathway in NOD/SCID mouse xenografted with human CRC240 cells assessed as reduction in Axin2 protein expression at 1 mg/kg, po administered 11 days by Western blot method; format: functional, organism-based; outline: as §2
[18] = Antiproliferative activity against human CRC240 cells after 72 hrs by colorimetric MTS assay; format: functional, cell-based; outline: as §3
[19] = organism: Homo sapiens; experiment: Inhibition of Wnt/beta-catenin signaling pathway in human SW480 cells cytosol lysate harboring APC mutation assessed as reduction in Axin2 protein expression at 5 uM after 18 hrs by Western blot analysis; format: cell-based; outline: as §1
[20] = system: CCD-841CoN; experiment: Stimulation of mitochondrial respiration in human CCD-841-CoN cells assessed as increase in oxygen consumption rate at 1 uM under basal conditions by polarographic analysis
[21] = organism: Homo sapiens; experiment: Inhibition of Wnt/beta-catenin signaling pathway in human CRC240 cells cytosol lysate assessed as reduction in beta-catenin protein expression at 5 uM after 18 hrs by Western blot analysis; format: cell-based; outline: as §1
[22] = system: Mus musculus; experiment: Apparent clearance in NOD/SCID mouse at 1 mg/kg, po by LC-MS/MS-based non-compartmental extravascular input analysis; format: ADME, organism-based; details: in vivo
[23] = system: HCT-116; experiment: Antiproliferative activity against human HCT116 cells after 72 hrs by colorimetric MTS assay; format: functional, cell-based; details: HCT-116, 72 h; outline: as §3
[24] = organism: Homo sapiens; experiment: Inhibition of Wnt/beta-catenin signaling pathway in human SW480 whole cell lysate harboring APC mutation assessed as reduction in c-Myc protein expression at 5 uM after 18 hrs by Western blot analysis; outline: as §1
[25] = organism: Homo sapiens; experiment: Inhibition of Wnt/beta-catenin signaling pathway in human HCT116 cells cytosol lysate harboring beta-catenin mutation assessed as reduction in beta-catenin protein expression at 5 uM after 18 hrs by Western blot analysis; format: cell-based; outline: as §1
[26] = system: Mus musculus; experiment: Dose normalized AUC (0 to infinity) in NOD/SCID mouse at 1 mg/kg, po by LC-MS/MS-based compartmental first order extravascular input, first order elimination analysis; format: ADME, organism-based; details: in vivo
[27] = organism: Homo sapiens; experiment: Inhibition of Wnt/beta-catenin signaling pathway in human HCT116 whole cell lysate harboring beta-catenin mutation assessed as reduction in survivin protein expression at 5 uM after 18 hrs by Western blot analysis; outline: as §1
[28] = organism: Homo sapiens; experiment: Inhibition of Wnt/beta-catenin signaling pathway in human HCT116 cells cytosol lysate harboring beta-catenin mutation assessed as reduction in Axin2 protein expression at 5 uM after 18 hrs by Western blot analysis; format: cell-based; outline: as §1
[29] = system: Mus musculus; experiment: Time at which plasma concentration stays above in vitro IC50 for antiproliferative activity against human CRC240 cells in NOD/SCID mouse at 1 mg/kg, po by LC-MS/MS analysis; format: organism-based; details: in vivo; outline: as §5
[30] = target: Frizzled-1 (Homo sapiens) (UniProt Q9UP38); experiment: Induction of GFP-tagged Fzd1 (unknown origin) internalization expressed in human U2OS cells at 12.5 after 6 hrs by confocal microscopic method; format: functional, cell-based
Outline: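 U2OS cells stably expressing Fzd1-GFP were grown 24 h in confocal dishes and then treated 6 h at 37 °C with 12.5 μM compound, DMSO as control. Cells were fixed in 4% paraformaldehyde and imaged by confocal microscopy (488 nm excitation). Internalization was scored as intracellular green punctate vesicles.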

[31] = system: Mus musculus; experiment: Apparent clearance in NOD/SCID mouse at 1 mg/kg, po by LC-MS/MS-based compartmental first order extravascular input, first order elimination analysis; format: ADME, organism-based; details: in vivo
[32] = system: SW480; experiment: Antiproliferative activity against human SW480 cells after 72 hrs by colorimetric MTS assay; format: functional, cell-based; details: SW480, 72 h; outline: as §3
[33] = organism: Homo sapiens; experiment: Inhibition of Wnt/beta-catenin signaling pathway in human CRC240 cells cytosol lysate assessed as reduction in Axin2 protein expression at 5 uM after 18 hrs by Western blot analysis; format: cell-based; outline: as §1
[34] = system: Mus musculus; experiment: In vivo inhibition of Wnt/beta-catenin signaling pathway in NOD/SCID mouse xenografted with human CRC240 cells assessed as reduction in c-Myc protein expression at 1 mg/kg, po administered 11 days by Western blot method; format: functional, organism-based; outline: as §2
[35] = AUC (0 to 72 hrs) in NOD/SCID mouse at 1 mg/kg, po by LC-MS/MS-based non-compartmental extravascular input analysis; format: ADME, organism-based; parameters: dose 1 mg/kg, time < 72 hr, route oral; details: in vivo
[36] = organism: Homo sapiens; experiment: Inhibition of Wnt/beta-catenin signaling pathway in human SW480 whole cell lysate harboring APC mutation assessed as reduction in survivin protein expression at 5 uM after 18 hrs by Western blot analysis; outline: as §1
[37] = system: Mus musculus; experiment: Toxicity in NOD/SCID mouse xenografted with human CRC240 cells assessed as change in body weight at 1 mg/kg, po administered 11 days and measured on day 4, 8 during compound dosing and day 11 post last dose; format: organism-based; details: in vivo, 264 h; outline: as §4
[38] = organism: Homo sapiens; experiment: Inhibition of Wnt/beta-catenin signaling pathway in human CRC240 whole cell lysate assessed as reduction in c-Myc protein expression at 5 uM after 18 hrs by Western blot analysis; outline: as §1
[39] = organism: Homo sapiens; experiment: Inhibition of Wnt/beta-catenin signaling pathway in human CRC240 whole cell lysate assessed as reduction in survivin protein expression at 5 uM after 18 hrs by Western blot analysis; outline: as §1
[40] = system: Mus musculus; experiment: Dose normalized AUC (0 to infinity) in NOD/SCID mouse at 1 mg/kg, po by LC-MS/MS-based non-compartmental extravascular input analysis; format: ADME, organism-based; details: in vivo

Chain of Frizzled-1 (Homo sapiens) (Q9UP38 70-647 limits assumed): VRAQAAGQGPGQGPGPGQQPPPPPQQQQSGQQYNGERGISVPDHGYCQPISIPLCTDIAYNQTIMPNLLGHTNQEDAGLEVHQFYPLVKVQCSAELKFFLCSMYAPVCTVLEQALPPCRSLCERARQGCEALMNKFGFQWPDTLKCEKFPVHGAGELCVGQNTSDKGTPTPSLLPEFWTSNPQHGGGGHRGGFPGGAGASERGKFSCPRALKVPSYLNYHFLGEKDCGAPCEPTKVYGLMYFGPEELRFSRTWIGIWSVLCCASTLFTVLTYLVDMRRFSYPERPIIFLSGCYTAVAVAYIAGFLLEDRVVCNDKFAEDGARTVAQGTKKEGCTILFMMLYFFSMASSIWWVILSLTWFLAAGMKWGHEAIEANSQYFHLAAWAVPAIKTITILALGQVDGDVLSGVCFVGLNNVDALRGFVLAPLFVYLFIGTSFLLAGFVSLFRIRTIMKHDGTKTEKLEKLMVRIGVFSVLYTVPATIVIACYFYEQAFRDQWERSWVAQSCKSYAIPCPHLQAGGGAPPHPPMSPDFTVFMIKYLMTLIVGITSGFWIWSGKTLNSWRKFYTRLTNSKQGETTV

inhibition [1]: Active | inhibition [3]: Active | Activity [4]: Active | Vz [5]: 0.8 L/kg | inhibition [8]: Active | IC50 [9]: 360 nM | inhibition [10]: Active | IC50 [12]: 70 nM | IC50 [13]: 190 nM | IC50 [14]: 120 nM | Vd/F [15]: 0.98 L/kg | Time [16]: 24 h | CL/F [22]: 1 mL/min/kg | IC50 [23]: 280 nM | inhibition [24]: Active | AUC/dose [26]: 16.3 µg·h/mL | Activity [30]: Active | CL/F [31]: 1 mL/min/kg | IC50 [32]: 330 nM | AUC(0-t) at 72 h [35]: 16800 ng·h/mL | inhibition [38]: Active | AUC/dose [40]: 16.9 µg·h/mL
Structure (SMILES): O=C(Nc1ccc(C(F)(F)F)cc1)c1cc(Cl)cc2nc(C(F)(F)F)[nH]c12
inhibition [2]: Active | inhibition [6]: Active | Activity [7]: inactive | Activity [11]: Active | inhibition [17]: Active | IC50 [18]: 320 nM | inhibition [19]: Active | Activity [20]: Active | inhibition [21]: Active | inhibition [25]: Active | inhibition [27]: Active | inhibition [28]: Active | Time [29]: 24 h | inhibition [33]: Active | inhibition [34]: Active | inhibition [36]: Active | Activity [37]: Non-Toxic | inhibition [39]: Active
